Values after ≈ are worked out from the molar mass of the structure shown. Active and inactive are the calls of the source. The rule behind the calls is not given here.
Legend:
[1] = test system: Rattus norvegicus; assay: Antiinflammatory activity in rat adjuvant induced arthritis model assessed as suppression of Mycobacterium tuberculosis H37 RA induced paw swelling at 10 mg/kg measured from day 11 to 15 relative to vehicle control; format: functional, organism-based
Method in brief: (§1)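 Rat adjuvant-induced arthritis: paw widths measured, then 0.25 mg adjuvant (Mycobacterium tuberculosis H37 RA) in 100 µl mineral oil given intradermally at tail base (day 0). On day 11, width of both paws was re-measured as percent change from day 0, and rats were randomized on this and body weight before dosing. Rats were euthanized day 15 without further dosing and paw width measured.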

[2] = test system: Rattus norvegicus; assay: Antiinflammatory activity in rat MIA model assessed as inhibition of differential weight bearing at 5 mg/kg, po measured 30 mins post dose by incapacitance test; format: functional, organism-based
Method in brief: (§2)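 MIA 0.3 mg in 50 µL saline injected into right knee and saline into left knee of rats on day 0. Day 12: randomized, single oral dose in 10% acacia in water plus 0.05% antifoam at 0.3–10 mg/kg, with diclofenac 5 mg/kg. Hind-limb weight distribution measured by incapacitance tester 30 min post dose. n = 5/group, Dunnett's test versus vehicle.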

[3] = biological target: D(1A) dopamine receptor (Homo sapiens) (UniProt P21728); assay: Inhibition of human dopamine D1 receptor at 10 uM
Method in brief: (§3)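 Off-target selectivity panel covering 13 receptors, four ion channels, one transporter and one enzyme, plus prostanoid DP1, FP, IP and TP receptors and COX-1/2. Test concentration 10 µM.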

[4] = biological target: Thromboxane A2 receptor (Homo sapiens) (UniProt P21731); assay: Inhibition of prostaglandin TP receptor (unknown origin) at 10 uM; method in brief: as §3
[5] = biological target: T1, Cytochrome P450 2D6 (Homo sapiens, UniProt P10635); assay: Inhibition of CYP2D6 (unknown origin) at 10 uM; format: ADME
Method in brief: (§4)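 Inhibition of CYP1A2, 2B6, 2C19, 2C8, 2C9, 2D6 and 3A4 tested in vitro at concentrations up to 10 µM.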

[6] = biological target: L-type calcium channel dihydropyridine binding site (Homo sapiens, UniProt O60840+Q01668+Q13698+Q13936); assay: Inhibition of L-type calcium channel dihydropyridine binding site (unknown origin) at 10 uM; format: protein assay; method in brief: as §3
[7] = biological target: T2, Cytochrome P450 2C9 (Homo sapiens, UniProt P11712); assay: Inhibition of CYP2C9 (unknown origin); format: ADME; method in brief: as §4
[8] = biological target: Beta-1 adrenergic receptor (Homo sapiens) (UniProt P08588); assay: Inhibition of human adrenergic beta1 receptor at 10 uM; method in brief: as §3
[9] = biological target: L-type calcium channel diltiazem binding site (Homo sapiens, UniProt O60840+Q01668+Q13698+Q13936); assay: Inhibition of L-type calcium channel diltiazem binding site (unknown origin) at 10 uM; format: protein assay; method in brief: as §3
[10] = biological target: Prostacyclin receptor (Homo sapiens) (UniProt P43119); assay: Inhibition of prostaglandin IP receptor (unknown origin) at 10 uM; method in brief: as §3
[11] = Half life in dog at 5 mg/kg, po; format: ADME, organism-based, Canis lupus familiaris; conditions: in vivo
Method in brief: (§5)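 Rat and dog given single iv dose of 1 mg/kg and oral dose of 5 mg/kg. Oral AUC, Cmax and half-life and iv clearance were derived from plasma levels.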

[12] = biological target: T3, Cytochrome P450 1A2 (Homo sapiens, UniProt P05177); assay: Inhibition of CYP1A2 (unknown origin) at 10 uM; format: ADME; method in brief: as §4
[13] = biological target: T4, Cytochrome P450 3A4 (Homo sapiens, UniProt P08684); assay: Inhibition of CYP3A4 (unknown origin) at 10 uM; format: ADME; method in brief: as §4
[14] = Clearance in rat at 1 mg/kg, iv; format: ADME, organism-based; conditions: in vivo; method in brief: as §5
[15] = biological target: T5, Cytochrome P450 2C8 (Homo sapiens, UniProt P10632); assay: Inhibition of CYP2C8 (unknown origin); format: ADME; method in brief: as §4
[16] = biological target: Sodium-dependent noradrenaline transporter (Homo sapiens) (UniProt P23975); assay: Inhibition of human norepinephrine transporter at 10 uM
[17] = Cmax in dog at 5 mg/kg, po; format: ADME, organism-based, Canis lupus familiaris; parameters: dose 5 mg/kg, route oral; conditions: in vivo; method in brief: as §5
[18] = biological target: L-type calcium channel verapamil binding site (Homo sapiens, UniProt O60840+Q01668+Q13698+Q13936); assay: Inhibition of L-type calcium channel verapamil binding site (unknown origin) at 10 uM; format: protein assay; method in brief: as §3
[19] = biological target: Prostaglandin D2 receptor (Homo sapiens) (UniProt Q13258); assay: Inhibition of prostaglandin DP1 receptor (unknown origin) at 10 uM; method in brief: as §3
[20] = biological target: Beta-2 adrenergic receptor (Homo sapiens) (UniProt P07550); assay: Inhibition of human adrenergic beta2 receptor at 10 uM; method in brief: as §3
[21] = biological target: T5, Cytochrome P450 2C8; assay: Inhibition of CYP2C8 (unknown origin) at 10 uM; format: ADME; method in brief: as §4
[22] = Half life in rat at 5 mg/kg, po; format: ADME, organism-based; conditions: in vivo; method in brief: as §5
[23] = test system: Rattus norvegicus; assay: Antiinflammatory activity in orally dosed rat MIA model assessed as inhibition of differential weight bearing measured 30 mins post dose by incapacitance test; format: functional, organism-based; method in brief: as §2
[24] = biological target: T4, Cytochrome P450 3A4; assay: Inhibition of CYP3A4 (unknown origin); format: ADME; method in brief: as §4
[25] = biological target: Acetylcholinesterase (Homo sapiens) (UniProt P22303); assay: Inhibition of human acetylcholinesterase at 10 uM
[26] = biological target: T6, Cytochrome P450 2B6 (Homo sapiens, UniProt P20813); assay: Inhibition of CYP2B6 (unknown origin); format: ADME; method in brief: as §4
[27] = biological target: Adrenergic receptor alpha-2 (Rattus norvegicus) (UniProt P22086+P19328+P22909); assay: Inhibition of rat adrenergic alpha2 receptor at 10 uM; method in brief: as §3
[28] = biological target: Voltage-gated inwardly rectifying potassium channel KCNH2 (Homo sapiens, UniProt Q12809); assay: Inhibition of human ERG up to 100 uM by [H3]-astemizole binding assay
Method in brief: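 hERG activity measured as displacement of [3H]-astemizole binding, compound tested up to 100 µM.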

[29] = AUC in dog at 5 mg/kg, po; format: ADME, organism-based, Canis lupus familiaris; conditions: in vivo; method in brief: as §5
[30] = biological target: T7, Cytochrome P450 2C19 (Homo sapiens, UniProt P33261); assay: Inhibition of CYP2C19 (unknown origin) at 10 uM; format: ADME; method in brief: as §4
[31] = Oral bioavailability in dog at 5 mg/kg; format: ADME, organism-based, Canis lupus familiaris; conditions: in vivo
[32] = Aqueous solubility of compound at pH 6 at 2 mM after 20 hrs by HPLC; format: physicochemical; conditions: aqueous medium
Method in brief: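 Samples in DMSO dried 12 h, then redissolved at pH 6 at a 2 mM target concentration. Stirred 20 h, filtered through 0.7 µm GF filter. Filtrate concentration measured by HPLC against a DMSO standard curve.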

[33] = Cmax in rat at 5 mg/kg, po; format: ADME, organism-based; parameters: dose 5 mg/kg, route oral; conditions: in vivo; method in brief: as §5
[34] = biological target: T6, Cytochrome P450 2B6; assay: Inhibition of CYP2B6 (unknown origin) at 10 uM; format: ADME; method in brief: as §4
[35] = biological target: Prostaglandin G/H synthase 1 (Homo sapiens) (UniProt P23219); assay: Inhibition of COX1 (unknown origin) at 10 uM; method in brief: as §3
[36] = Oral bioavailability in rat at 5 mg/kg; format: ADME, organism-based; conditions: in vivo
[37] = Clearance in dog at 1 mg/kg, iv; format: ADME, organism-based, Canis lupus familiaris; conditions: in vivo; method in brief: as §5
[38] = biological target: T3, Cytochrome P450 1A2; assay: Inhibition of CYP1A2 (unknown origin); format: ADME; method in brief: as §4
[39] = Volume of distribution at steady state in rat at 1 mg/kg, iv or 5 mg/kg, po; format: ADME, organism-based; conditions: in vivo, read-out: Vdss
[40] = biological target: Histamine H1 receptor (Homo sapiens) (UniProt P35367); assay: Inhibition of human histamine H1 receptor at 10 uM; method in brief: as §3
[41] = biological target: Mu-type opioid receptor (Homo sapiens) (UniProt P35372); assay: Inhibition of human Mu-type opioid receptor 10 uM; method in brief: as §3
[42] = biological target: Muscarinic acetylcholine receptor M3 (Homo sapiens) (UniProt P20309); assay: Inhibition of human muscarinic M3 receptor at 10 uM; method in brief: as §3
[43] = biological target: Adrenergic receptor alpha-1 (Rattus norvegicus) (UniProt P15823+P23944+P43140); assay: Inhibition of rat adrenergic alpha1 receptor at 10 uM; method in brief: as §3
[44] = biological target: T1, Cytochrome P450 2D6; assay: Inhibition of CYP2D6 (unknown origin); format: ADME; method in brief: as §4
[45] = biological target: Muscarinic acetylcholine receptor M2 (Homo sapiens) (UniProt P08172); assay: Inhibition of human muscarinic M2 receptor at 10 uM; method in brief: as §3
[46] = biological target: T7, Cytochrome P450 2C19; assay: Inhibition of CYP2C19 (unknown origin); format: ADME; method in brief: as §4
[47] = biological target: T2, Cytochrome P450 2C9; assay: Inhibition of CYP2C9 (unknown origin) at 10 uM; format: ADME; method in brief: as §4
[48] = biological target: D(2) dopamine receptor (Homo sapiens) (UniProt P14416); assay: Inhibition of human dopamine D2 short receptor at 10 uM; method in brief: as §3
[49] = AUC in rat at 5 mg/kg, po; format: ADME, organism-based; conditions: in vivo; method in brief: as §5
[50] = test system: Rattus norvegicus; assay: Antiinflammatory activity in rat adjuvant induced arthritis model assessed as suppression of Mycobacterium tuberculosis H37 RA induced paw swelling at 30 mg/kg measured from day 11 to 15 relative to vehicle control; format: functional, organism-based; method in brief: as §1
[51] = Volume of distribution at steady state in dog at 1 mg/kg, iv or 5 mg/kg, po; format: ADME, organism-based, Canis lupus familiaris; conditions: in vivo, read-out: Vdss
[52] = biological target: Prostaglandin F2-alpha receptor (Homo sapiens) (UniProt P43088); assay: Inhibition of prostaglandin FP receptor (unknown origin) at 10 uM; method in brief: as §3
[53] = biological target: Prostaglandin G/H synthase 2 (Homo sapiens) (UniProt P35354); assay: Inhibition of COX2 (unknown origin) at 10 uM; method in brief: as §3

T6 sequence (P20813 whole entry): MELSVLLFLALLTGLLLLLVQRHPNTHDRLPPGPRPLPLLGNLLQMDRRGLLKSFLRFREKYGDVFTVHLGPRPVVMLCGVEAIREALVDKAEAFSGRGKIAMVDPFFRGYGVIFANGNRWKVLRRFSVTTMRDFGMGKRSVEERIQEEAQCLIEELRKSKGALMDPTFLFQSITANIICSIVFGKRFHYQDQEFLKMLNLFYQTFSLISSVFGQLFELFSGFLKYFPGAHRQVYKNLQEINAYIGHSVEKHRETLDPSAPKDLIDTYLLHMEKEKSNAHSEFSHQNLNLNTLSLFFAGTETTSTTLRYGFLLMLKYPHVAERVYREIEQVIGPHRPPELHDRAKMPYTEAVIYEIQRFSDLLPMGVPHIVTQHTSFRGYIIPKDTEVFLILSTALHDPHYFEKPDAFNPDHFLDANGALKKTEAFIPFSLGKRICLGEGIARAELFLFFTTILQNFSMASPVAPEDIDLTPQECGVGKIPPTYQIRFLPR
T3 sequence (P05177 whole entry): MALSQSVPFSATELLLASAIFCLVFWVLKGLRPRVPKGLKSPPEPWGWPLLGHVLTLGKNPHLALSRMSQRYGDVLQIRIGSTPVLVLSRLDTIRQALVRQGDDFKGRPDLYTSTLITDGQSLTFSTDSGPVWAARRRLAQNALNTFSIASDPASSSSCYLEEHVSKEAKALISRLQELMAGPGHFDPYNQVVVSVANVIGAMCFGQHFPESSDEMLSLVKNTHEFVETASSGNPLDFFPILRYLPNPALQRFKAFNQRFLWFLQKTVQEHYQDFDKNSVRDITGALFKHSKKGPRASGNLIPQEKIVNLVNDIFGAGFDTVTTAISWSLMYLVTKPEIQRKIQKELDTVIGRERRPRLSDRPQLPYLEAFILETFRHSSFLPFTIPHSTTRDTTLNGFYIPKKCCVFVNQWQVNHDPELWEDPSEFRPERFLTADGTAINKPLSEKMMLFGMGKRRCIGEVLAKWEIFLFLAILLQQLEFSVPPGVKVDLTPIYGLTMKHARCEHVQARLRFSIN
T5 sequence (P10632 whole entry): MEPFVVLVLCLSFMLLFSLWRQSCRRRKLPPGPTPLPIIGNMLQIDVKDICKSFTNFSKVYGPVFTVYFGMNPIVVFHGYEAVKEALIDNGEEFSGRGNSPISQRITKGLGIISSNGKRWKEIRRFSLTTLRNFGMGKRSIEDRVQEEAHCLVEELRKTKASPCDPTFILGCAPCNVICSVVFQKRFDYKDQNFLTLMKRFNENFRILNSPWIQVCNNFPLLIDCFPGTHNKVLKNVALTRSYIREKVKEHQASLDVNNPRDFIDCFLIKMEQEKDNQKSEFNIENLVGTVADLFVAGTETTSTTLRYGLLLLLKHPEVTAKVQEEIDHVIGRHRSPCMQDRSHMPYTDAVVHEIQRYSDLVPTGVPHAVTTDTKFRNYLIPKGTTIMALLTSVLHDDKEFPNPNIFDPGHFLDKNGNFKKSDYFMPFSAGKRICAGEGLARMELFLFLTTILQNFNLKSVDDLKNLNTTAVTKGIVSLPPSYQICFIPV
T1 sequence (P10635 whole entry): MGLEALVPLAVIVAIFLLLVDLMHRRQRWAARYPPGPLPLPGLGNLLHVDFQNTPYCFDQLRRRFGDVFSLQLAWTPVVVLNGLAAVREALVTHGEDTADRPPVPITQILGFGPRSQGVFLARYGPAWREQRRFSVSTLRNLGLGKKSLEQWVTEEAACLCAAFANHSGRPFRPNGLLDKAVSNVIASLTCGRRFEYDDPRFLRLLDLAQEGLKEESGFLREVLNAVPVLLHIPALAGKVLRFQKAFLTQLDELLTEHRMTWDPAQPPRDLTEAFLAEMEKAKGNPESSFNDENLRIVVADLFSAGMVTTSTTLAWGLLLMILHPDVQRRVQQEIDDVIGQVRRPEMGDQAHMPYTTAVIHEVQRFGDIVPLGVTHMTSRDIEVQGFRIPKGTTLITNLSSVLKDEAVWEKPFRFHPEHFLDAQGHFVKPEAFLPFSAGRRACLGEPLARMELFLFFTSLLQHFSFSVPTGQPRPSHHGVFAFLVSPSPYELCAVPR
T2 sequence (P11712 whole entry): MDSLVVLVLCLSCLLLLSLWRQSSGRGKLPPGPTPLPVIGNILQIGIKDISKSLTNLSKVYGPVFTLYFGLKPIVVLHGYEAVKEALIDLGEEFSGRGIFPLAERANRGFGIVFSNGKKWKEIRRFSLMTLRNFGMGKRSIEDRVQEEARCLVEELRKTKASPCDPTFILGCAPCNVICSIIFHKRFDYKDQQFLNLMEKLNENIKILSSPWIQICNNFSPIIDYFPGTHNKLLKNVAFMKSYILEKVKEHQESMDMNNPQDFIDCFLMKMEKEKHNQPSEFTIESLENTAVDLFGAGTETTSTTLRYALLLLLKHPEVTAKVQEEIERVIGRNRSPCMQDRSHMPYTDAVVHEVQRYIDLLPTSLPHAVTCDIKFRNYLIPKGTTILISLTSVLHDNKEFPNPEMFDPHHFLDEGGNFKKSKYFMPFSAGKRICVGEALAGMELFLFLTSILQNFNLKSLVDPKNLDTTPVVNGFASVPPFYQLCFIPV
T7 sequence (P33261 whole entry): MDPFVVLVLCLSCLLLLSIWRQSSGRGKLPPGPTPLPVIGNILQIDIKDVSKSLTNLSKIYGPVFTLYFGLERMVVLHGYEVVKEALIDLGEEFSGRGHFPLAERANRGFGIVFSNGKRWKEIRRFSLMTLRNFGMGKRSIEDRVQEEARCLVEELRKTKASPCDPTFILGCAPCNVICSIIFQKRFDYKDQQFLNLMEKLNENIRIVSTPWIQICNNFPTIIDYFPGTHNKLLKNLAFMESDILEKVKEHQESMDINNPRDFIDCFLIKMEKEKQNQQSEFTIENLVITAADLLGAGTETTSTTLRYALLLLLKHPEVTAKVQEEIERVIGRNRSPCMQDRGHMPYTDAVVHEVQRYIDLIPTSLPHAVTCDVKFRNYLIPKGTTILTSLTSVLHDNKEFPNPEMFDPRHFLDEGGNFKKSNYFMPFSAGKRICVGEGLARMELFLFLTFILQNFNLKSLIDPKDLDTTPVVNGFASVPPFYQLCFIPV
T4 sequence (P08684 whole entry): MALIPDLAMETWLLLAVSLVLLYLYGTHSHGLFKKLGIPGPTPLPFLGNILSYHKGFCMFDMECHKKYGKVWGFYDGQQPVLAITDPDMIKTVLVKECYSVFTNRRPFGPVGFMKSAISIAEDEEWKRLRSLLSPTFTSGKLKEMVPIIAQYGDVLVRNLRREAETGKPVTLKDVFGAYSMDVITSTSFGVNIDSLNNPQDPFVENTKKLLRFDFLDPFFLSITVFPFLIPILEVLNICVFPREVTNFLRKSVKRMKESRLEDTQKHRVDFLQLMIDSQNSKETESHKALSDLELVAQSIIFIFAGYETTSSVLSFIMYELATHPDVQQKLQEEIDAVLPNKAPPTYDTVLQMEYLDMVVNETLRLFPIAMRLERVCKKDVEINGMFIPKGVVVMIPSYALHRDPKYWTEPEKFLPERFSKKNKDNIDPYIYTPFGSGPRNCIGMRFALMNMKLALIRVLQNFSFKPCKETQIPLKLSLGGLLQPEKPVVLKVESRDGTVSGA
Chain of Muscarinic acetylcholine receptor M2 (Homo sapiens) (P08172 whole entry): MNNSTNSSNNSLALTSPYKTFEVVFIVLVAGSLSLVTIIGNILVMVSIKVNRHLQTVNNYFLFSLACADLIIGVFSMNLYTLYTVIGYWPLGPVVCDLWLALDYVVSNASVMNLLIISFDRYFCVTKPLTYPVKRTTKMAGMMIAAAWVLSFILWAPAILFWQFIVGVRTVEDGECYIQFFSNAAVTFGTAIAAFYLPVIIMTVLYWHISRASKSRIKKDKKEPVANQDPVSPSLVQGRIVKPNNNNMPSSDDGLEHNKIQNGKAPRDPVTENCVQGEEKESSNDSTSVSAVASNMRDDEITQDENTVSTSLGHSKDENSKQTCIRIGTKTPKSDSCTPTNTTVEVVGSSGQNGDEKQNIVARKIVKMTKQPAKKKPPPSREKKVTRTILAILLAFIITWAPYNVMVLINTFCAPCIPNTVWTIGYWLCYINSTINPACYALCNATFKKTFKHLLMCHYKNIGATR
Chain of Muscarinic acetylcholine receptor M3 (Homo sapiens) (P20309 whole entry, looked up): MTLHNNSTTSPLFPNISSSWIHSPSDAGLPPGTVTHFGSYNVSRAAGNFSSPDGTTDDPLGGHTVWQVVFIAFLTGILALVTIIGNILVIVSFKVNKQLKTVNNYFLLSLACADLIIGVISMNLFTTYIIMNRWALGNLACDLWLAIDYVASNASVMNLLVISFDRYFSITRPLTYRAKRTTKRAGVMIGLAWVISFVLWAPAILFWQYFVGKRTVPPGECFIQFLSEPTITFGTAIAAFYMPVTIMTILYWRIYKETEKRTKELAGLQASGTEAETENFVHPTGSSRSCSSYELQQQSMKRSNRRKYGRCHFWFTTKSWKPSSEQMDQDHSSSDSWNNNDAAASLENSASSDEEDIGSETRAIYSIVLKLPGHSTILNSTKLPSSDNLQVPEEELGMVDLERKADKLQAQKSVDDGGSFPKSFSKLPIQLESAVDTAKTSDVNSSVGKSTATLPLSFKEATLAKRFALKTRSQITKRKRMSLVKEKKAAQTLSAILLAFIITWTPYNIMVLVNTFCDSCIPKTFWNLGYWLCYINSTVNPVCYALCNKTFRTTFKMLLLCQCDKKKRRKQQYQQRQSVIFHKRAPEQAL
Chain of D(1A) dopamine receptor (Homo sapiens) (P21728 whole entry): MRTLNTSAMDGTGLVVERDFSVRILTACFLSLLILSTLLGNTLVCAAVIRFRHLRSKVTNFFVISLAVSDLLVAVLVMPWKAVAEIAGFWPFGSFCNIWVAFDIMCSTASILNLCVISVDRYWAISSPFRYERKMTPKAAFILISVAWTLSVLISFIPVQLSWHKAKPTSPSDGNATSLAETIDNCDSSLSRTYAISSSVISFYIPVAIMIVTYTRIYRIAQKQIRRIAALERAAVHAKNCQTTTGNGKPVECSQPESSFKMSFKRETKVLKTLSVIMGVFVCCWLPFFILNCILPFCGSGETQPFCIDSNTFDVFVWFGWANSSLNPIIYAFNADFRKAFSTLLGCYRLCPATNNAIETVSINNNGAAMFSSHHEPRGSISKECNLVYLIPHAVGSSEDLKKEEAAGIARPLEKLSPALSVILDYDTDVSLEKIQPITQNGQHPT

Structure (SMILES): O=C(O)Cc1ccccc1Nc1c(Cl)cccc1Cl
- Activity [1]: Active
- Activity [2]: Active

Structure (SMILES): Cc1ccc(N2CCC(O)CC2)nc1C(=O)Nc1c(C)cc(C(=O)O)cc1C
- inhibition [3]: 14%
- inhibition [4]: inactive
- inhibition (INH) [5]: Not Active
- inhibition at 10 µM [6]: -39%
- IC50 [7]: > 10 µM
- inhibition [8]: 3%
- inhibition at 10 µM [9]: -23%
- inhibition [10]: inactive
- half-life [11]: 5.1 h
- inhibition (INH) [12]: Not Active
- inhibition (INH) [13]: Not Active
- clearance [14]: 3 mL/min/kg
- IC50 [15]: > 10 µM
- inhibition [16]: 7%
- Cmax [17]: 1870 ng/mL
- inhibition at 10 µM [18]: 1%
- inhibition [19]: inactive
- inhibition [20]: -2%
- inhibition (INH) [21]: Not Active
- half-life [22]: 5.1 h
- Activity [23]: Dose-dependent effect
- IC50 [24]: > 10 µM
- inhibition [25]: 7%
- IC50 [26]: > 10 µM
- inhibition [27]: -4%
- inhibition (INH) [28]: Not Active
- AUC [29]: 6320 ng·h/mL
- inhibition (INH) [30]: Not Active
- bioavailability [31]: 75%
- solubility at 20 h, 2000 µM [32]: 762 µg/mL (≈ 1990 µM)
- Cmax [33]: 3100 ng/mL
- inhibition (INH) [34]: Not Active
- inhibition [35]: inactive
- bioavailability [36]: 34%
- clearance [37]: 10 mL/min/kg
- IC50 [38]: > 10 µM
- Vd [39]: 0.34 L/kg
- inhibition [40]: -3%
- inhibition [41]: -8%
- inhibition [42]: 0%
- inhibition [43]: -8%
- IC50 [44]: > 10 µM
- inhibition [45]: 6%
- IC50 [46]: > 10 µM
- inhibition (INH) [47]: Not Active
- inhibition [48]: 5%
- AUC [49]: 9670 ng·h/mL
- Activity [50]: Active
- Vd [51]: 1.73 L/kg
- inhibition [52]: inactive
- inhibition [53]: inactive

From ChEMBL document CHEMBL3792364, “Identification and biological activity of 6-alkyl-substituted 3-methyl-pyridine-2-carbonyl amino dimethyl-benzoic acid EP4 antagonists” (Bioorg Med Chem Lett, 2016)
